Reference: article PMC5836871 (Journal of Clinical Pharmacology, 2017)
Values joined by “and” are separate entries in the source; they are usually repeats but may differ in a detail not shown here. Identical values can stand only once. Like-named read-outs stand apart in the source and are kept apart here. Marks after values point to notes of the source that are not given here. Blank lines part the entries; values can stand above or below the compound they belong to.

Tests used:
[1] = type: in vitro ADME, human; conditions: for Protein-bound fraction, mean ± SD: plasma spiked with 100 ng/mL 14C-labeled compound
Method in brief: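 Predose plasma from Child-Pugh A, Child-Pugh B and matched healthy subjects was spiked ex vivo with 100 ng/mL [14C]-labelled test compound or its [14C]-labelled metabolite. Binding was measured in vitro by equilibrium dialysis, with radioactivity quantified by liquid scintillation counting. The protein-bound fraction is reported as the group mean ± SD.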

[2] = ref BI, data on file, cited from earlier work
Safety and tolerability = type: in vivo, human
Method in brief: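 Open-label, parallel-group, matched-group phase 1 study in adults aged 18–79 with BMI 18.5–34 kg/m2 (Child-Pugh A, Child-Pugh B, and healthy subjects matched by age, weight, race, smoking and sex). Each subject took one oral soft-gelatin capsule with 240 mL water, fed. AEs were recorded from dosing to the end of the 28-day follow-up and coded by MedDRA v17.1. Relatedness was judged by the investigator.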

P‐glycoprotein = conditions: cited from earlier work
[3] = cited from earlier work
[4] = type: in vivo, human; conditions: for fe0–72 (fraction excreted unchanged in urine), gMean (gCV%) / AUC0–∞ of metabolite, gMean (gCV%) / Cmax of metabolite, gMean (gCV%) / t1/2, gMean (gCV%): single oral nintedanib 100 mg
Method in brief: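 Single oral 100 mg dose of test compound as soft-gelatin capsule, fed. Adults 18–79 y, BMI 18.5–34 kg/m2: Child-Pugh A (score 5–6) or B (7–9) hepatic impairment, plus matched healthy controls. Plasma sampled to day 8 for parent and metabolites. AUC0–∞, Cmax and AUC0–tz compared by log-scale ANOVA (hepatic status fixed, matched pair random); other parameters descriptive.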

[5] = single 100 mg dose, Child-Pugh A (n = 8)
[6] = single 100 mg dose, Child-Pugh B (n = 8)
[7] = single 100 mg dose, Healthy (n = 17)
[8] = Child-Pugh A subjects vs healthy subjects
[9] = Child-Pugh A vs matched healthy subjects
[10] = Child-Pugh A, Child-Pugh B, healthy subjects
[11] = Child-Pugh B subjects vs healthy subjects
[12] = Child-Pugh B vs matched healthy subjects
[13] = Child-Pugh A matched healthy subjects (n = 8)
[14] = Child-Pugh B matched healthy subjects (n = 8)

- Protein-bound fraction ([1]; across the groups): > 99%
- Exposure, fold higher than in healthy subjects [4, 8]: ~2 fold
- AUC0–tz, adjusted gMean ratio [4, 9]: 216.8%
- AUC0–∞, adjusted gMean ratio [4, 9]: 215.4%
- Cmax, adjusted gMean ratio [4, 9]: 221.8%
- Renal clearance, comparison across groups [4, 10]: comparable across groups
- Exposure, fold higher than in healthy subjects [4, 11]: ~8 fold
- AUC0–tz, adjusted gMean ratio [4, 12]: 870.7%
- AUC0–∞, adjusted gMean ratio [4, 12]: 867.1%
- Cmax, adjusted gMean ratio [4, 12]: 761.0%
- Time at which Cmax was reached, range ([4]; individual range across all groups): 1 to 8 h
- Median time at which Cmax was reached ([4]; medians across Child-Pugh A, Child-Pugh B and healthy subjects): 3 to 4 h
- fe0–72 (fraction excreted unchanged in urine), gMean (gCV%) ([4]; Child-Pugh A (n = 8)): 0.204 (96.2) %
- fe0–72 (fraction excreted unchanged in urine), gMean (gCV%) [4, 13]: 0.102 (37.9) %
- fe0–72 (fraction excreted unchanged in urine), gMean (gCV%) ([4]; Child-Pugh B (n = 7)): 0.543 (31.7)^b %
- fe0–72 (fraction excreted unchanged in urine), gMean (gCV%) [4, 14]: 0.0945 (28.7) %
Structure (SMILES): COC(=O)c1ccc2c(c1)NC(=O)/C2=C(\Nc1ccc(N(C)C(=O)CN2CCN(C)CC2)cc1)c1ccccc1 [Nintedanib]
- Time to maximum plasma concentrations ([2]; Asian (n = 39) and European (n = 32) patients with impaired hepatic function and advanced HCC): 2 to 3 h
- Exposure, fold higher in group II compared with group I ([2]; group II: ALT or AST >2 to ≤5 × ULN or Child-Pugh score 7, group I: ALT and AST ≤ 2 × ULN and Child-Pugh score 5–6): ~2 fold
- Severe or serious AEs (Safety and tolerability; all groups, single 100 mg dose): No severe or serious AEs were reported
- Tolerability (Safety and tolerability; all groups, single dose of 100 mg): well tolerated
- Diarrhea (Safety and tolerability; [5]): 0 n (%)
- Headache (Safety and tolerability; [5]): 0 n (%)
- Nausea (Safety and tolerability; [5]): 0 n (%)
- Pruritus (Safety and tolerability; [5]): 0 n (%)
- Skin irritation (Safety and tolerability; [5]): 0 n (%)
- Vomiting (Safety and tolerability; [5]): 0 n (%)
- Diarrhea (Safety and tolerability; [6]): 1 (12.5) n (%)
- Headache (Safety and tolerability; [6]): 0 n (%)
- Nausea (Safety and tolerability; [6]): 1 (12.5) n (%)
- Pruritus (Safety and tolerability; [6]): 1 (12.5) n (%)
- Skin irritation (Safety and tolerability; [6]): 1 (12.5) n (%)
- Subjects with any AE (Safety and tolerability; [6]): 3 n (%) and 3 (37.5) n (%)
- Vomiting (Safety and tolerability; [6]): 0 n (%)
- Diarrhea (Safety and tolerability; [7]): 0 n (%)
- Headache (Safety and tolerability; [7]): 1 (5.9) n (%)
- Nausea (Safety and tolerability; [7]): 2 (11.8) n (%)
- Pruritus (Safety and tolerability; [7]): 0 n (%)
- Skin irritation (Safety and tolerability; [7]): 0 n (%)
- Subjects with any AE (Safety and tolerability; [7]): 3 n (%) and 3 (17.6) n (%)
- Vomiting (Safety and tolerability; [7]): 1 (5.9) n (%)
- P-glycoprotein substrate (P‐glycoprotein): substrate of P‐glycoprotein
- Time of absorption (delay by food) ([3]; after food intake): ~4 h
- Terminal half-life [3]: 10 to 15 h
- Time of absorption (delay by food) ([3]; fasted conditions): approximately 2 hours
- Exposure increase when administered after food intake ([3]; fed vs fasted): approximately 20%
- Total body clearance ([3]; healthy subjects): 1390 mL/min
- Elimination through biliary/fecal excretion ([3]; in vivo): > 90%
- Absolute bioavailability ([3]; nintedanib 100 mg in healthy volunteers): approximately 5%
- Time to steady state ([3]; of dosing): ≤ 7 days
- Time to maximum plasma concentration ([3]; oral administration): 2 to 4 h

- Protein-bound fraction, mean ± SD ([1]; Child-Pugh A (n = 8)): 81.2 ± 3.6%
- Protein-bound fraction, mean ± SD ([1]; Child-Pugh B (n = 8)): 82.4 ± 5.5%
- Protein-bound fraction, mean ± SD ([1]; Healthy (n = 17)): 85.0 ± 3.0%
- Exposure, fold higher than in healthy subjects [4, 8]: ~2 fold
- AUC0–∞, fold higher than in healthy subjects [4, 11]: ~17 fold
- Cmax, fold higher than in healthy subjects [4, 11]: 9 fold
- AUC0–∞ of metabolite, gMean (gCV%) ([4]; Child-Pugh A (n = 8)): 216 (81.8) ng∙h/mL
- Cmax of metabolite, gMean (gCV%) ([4]; Child-Pugh A (n = 8)): 17.4 (47.1) ng/mL
- t1/2, gMean (gCV%) ([4]; Child-Pugh A (n = 8)): 39.1 (53.8) h
- AUC0–∞ of metabolite, gMean (gCV%) [4, 13]: 86.8 (48.8) ng∙h/mL
- Cmax of metabolite, gMean (gCV%) [4, 13]: 7.55 (56.2) ng/mL
- t1/2, gMean (gCV%) [4, 13]: 24.7 (65.1) h
- AUC0–∞ of metabolite, gMean (gCV%) ([4]; Child-Pugh B (n = 8)): 1190 (86.4) ng∙h/mL
- Cmax of metabolite, gMean (gCV%) ([4]; Child-Pugh B (n = 8)): 60.7 (75.2) ng/mL
- t1/2, gMean (gCV%) ([4]; Child-Pugh B (n = 8)): 46.9 (16.6) h
- AUC0–∞ of metabolite, gMean (gCV%) [4, 14]: 70.4 (38.7) ng∙h/mL
- Cmax of metabolite, gMean (gCV%) [4, 14]: 6.47 (57.5) ng/mL
- t1/2, gMean (gCV%) [4, 14]: 23.6 (50.1) h
Structure (SMILES): CN1CCN(CC(=O)N(C)c2ccc(N/C(=C3\C(=O)Nc4cc(C(=O)O)ccc43)c3ccccc3)cc2)CC1 [BIBF 1202]

- AUC0–∞, fold higher than in healthy subjects [4, 8]: ~1.5 fold
- Cmax, comparison across groups [4, 10]: comparable across groups
- AUC0–∞, fold higher than in healthy subjects [4, 11]: ~3.5 fold
- AUC0–∞ of metabolite, gMean (gCV%) ([4]; Child-Pugh A (n = 8)): 1040 (95.9) ng∙h/mL
- Cmax of metabolite, gMean (gCV%) ([4]; Child-Pugh A (n = 8)): 15.1 (113) ng/mL
- t1/2, gMean (gCV%) ([4]; Child-Pugh A (n = 8)): 41.1 (45.5) h
- AUC0–∞ of metabolite, gMean (gCV%) [4, 13]: 657 (66.8) ng∙h/mL
- Cmax of metabolite, gMean (gCV%) [4, 13]: 11.4 (62.0) ng/mL
- t1/2, gMean (gCV%) [4, 13]: 31.9 (34.1) h
- AUC0–∞ of metabolite, gMean (gCV%) ([4]; Child-Pugh B (n = 8)): 2650 (285) ng∙h/mL
- Cmax of metabolite, gMean (gCV%) ([4]; Child-Pugh B (n = 8)): 19.6 (201) ng/mL
- t1/2, gMean (gCV%) ([4]; Child-Pugh B (n = 8)): 57.4 (114) h
- AUC0–∞ of metabolite, gMean (gCV%) [4, 14]: 761 (69.1) ng∙h/mL
- Cmax of metabolite, gMean (gCV%) [4, 14]: 12.7 (76.2) ng/mL
- t1/2, gMean (gCV%) [4, 14]: 28.3 (21.9) h
Structure (SMILES): CN1CCN(CC(=O)N(C)c2ccc(N/C(=C3\C(=O)Nc4cc(C(=O)O[C@@H]5O[C@H](C(=O)O)[C@@H](O)[C@H](O)[C@H]5O)ccc43)c3ccccc3)cc2)CC1 [BIBF 1202 glucuronide]
